The values below come from ChEMBL document CHEMBL5528013 (Eur J Med Chem, 2024).

For assay [1], the system named is MOLM-14. Description: Antiproliferative activity against human MOLM-14 cells assessed as inhibition of cell growth incubated for 72 hrs by resazurin dye based assay. Format: functional. The note with it: MOLM-14, 72 h. In a few lines:
(§1)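 Logarithmic-phase cells were seeded at 5000 per well and treated 24 h later, in triplicate, with various concentrations for 72 h. MOLM14 lines were grown in RPMI with 10 % FBS, and other lines per provider instructions, all at 37 °C and 5 % CO2. Resazurin was then added for 4–6 h and fluorescence read. GI50 was taken from percent growth versus DMSO control, fitted with a variable-slope normalized-response model; at least three runs.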

The subject of assay [2] is MOLM-14. The assay can be described thus: Antiproliferative activity against human MOLM-14 cells harboring FLT3-D835Y mutant assessed as inhibition of cell growth incubated for 72 hrs by resazurin dye based assay. Format: functional. The note with it: MOLM-14, 72 h. A digest of the protocol: as §1
On the technique in general: Resazurin is reduced to fluorescent resorufin, in cell work by metabolically active cells.

Assay [3] relates to MOLM-14. The class given is functional, cell-based. As to conditions: Homo sapiens, MOLM-14, 72 h.
Assay [4] concerns K562. The assay can be described thus: Antiproliferative activity against human K562 cells assessed as inhibition of cell growth incubated for 72 hrs by resazurin dye based assay. The class given is functional. The note with it: K562, 72 h. A digest of the protocol: as §1

On to `Cn1cc(-c2ccn3c(-c4cccc(Nc5ccc(OCCN6CCCCC6)cc5)n4)cnc3c2)cn1`, for which the IC50 was 0.19 nM in assay [1], 0.77 nM in assay [2], 9.8 nM in assay [3] and over 1000 nM in assay [4].
As for `Cn1cc(-c2ccn3c(-c4cccc(Nc5ccc(C(F)(F)F)cc5)n4)cnc3c2)cn1`, the IC50 in assay [1] was 33.3 nM; in assay [2], 18.9 nM; in assay [3] it was 160 nM; in assay [4], over 1000 nM.
On to `Cn1cc(-c2ccn3c(-c4cccc(Nc5cc(C(C)(C)C)nn5-c5ccc(F)cc5)n4)cnc3c2)cn1`, for which the IC50 was 18 nM in assay [1], 56 nM in assay [2], over 1000 nM in assay [3] and over 1000 nM in assay [4].
In the case of `Cn1cc(-c2ccn3c(-c4cccc(N5CCN(C(=O)OC(C)(C)C)CC5)n4)cnc3c2)cn1`, the half-maximal inhibitory concentration (IC50) in assay [1] is 51.9 nM; in assay [2], 259 nM; in assay [3], 794 nM; in assay [4] it was over 1000 nM.
As to `Cn1cc(-c2ccn3c(-c4ccccc4Cl)cnc3c2)cn1`, the IC50 is 397 nM in assay [1], over 1000 nM in assay [2], over 1000 nM in assay [3] and over 1000 nM in assay [4].
For `COC(=O)c1ccc(C)c(Nc2cccc(-c3cnc4cc(-c5cnn(C)c5)ccn34)n2)c1`, the IC50 in assay [1] was 233 nM; in assay [2] it was 177 nM; in assay [3], over 1000 nM; in assay [4], over 1000 nM.
Turning to `Cn1cc(-c2ccn3c(-c4cccc(Nc5ccc6c(c5)OCCO6)n4)cnc3c2)cn1`, the IC50 in assay [1] is 1.72 nM; in assay [2], 0.87 nM; in assay [3], 9.98 nM; in assay [4], over 1000 nM.
`Cn1cc(-c2ccn3c(-c4cccc(Nc5ccc(C(=O)OC(C)(C)C)cc5)n4)cnc3c2)cn1`: the IC50 in assay [1] is 76.6 nM; in assay [2], 76.6 nM; in assay [3], 792 nM; in assay [4], over 1000 nM.
Take `CC1CN(c2cccc(-c3cnc4cc(-c5cnn(C)c5)ccn34)n2)CCN1C(=O)OC(C)(C)C` (stereo not given): the IC50 is 101 nM in assay [1], 353 nM in assay [2], 426 nM in assay [3] and over 1000 nM in assay [4].
As for `Cn1cc(-c2ccn3c(-c4ccc(Cl)cc4)cnc3c2)cn1`, the IC50 in assay [1] is 16.9 nM; in assay [2], 166 nM; in assay [3], 293 nM; in assay [4] it was over 1000 nM.
Take `Cn1cc(-c2ccn3c(-c4cccc(Nc5ccc(OC(F)(F)F)cc5)n4)cnc3c2)cn1`: the IC50 in assay [1] was 19.3 nM; in assay [2], 49.9 nM; in assay [3], 462 nM; in assay [4], over 1000 nM.
In the case of `Cc1ccc(-n2nc(C(C)(C)C)cc2Nc2cccc(-c3cnc4cc(-c5cnn(C)c5)ccn34)n2)cc1`, the IC50 was 162 nM in assay [1], 414 nM in assay [2], over 1000 nM in assay [3] and over 1000 nM in assay [4].
As for `Cn1cc(-c2ccn3c(-c4cccc(Nc5ccc([N+](=O)[O-])cc5)n4)cnc3c2)cn1`, the IC50 in assay [1] was 6.82 nM; in assay [2], 5.19 nM; in assay [3] it was 314 nM; in assay [4] it was 923 nM.
Take `Cn1cc(-c2ccn3c(-c4cccc(Nc5cccc(C(F)(F)F)c5)n4)cnc3c2)cn1`: the IC50 is 2.24 nM in assay [1], 3.2 nM in assay [2], 28.9 nM in assay [3] and 132 nM in assay [4].
For `Cn1cc(-c2ccn3c(-c4cccc(NC5CCN(C(=O)OC(C)(C)C)CC5)n4)cnc3c2)cn1`, the 50% inhibitory concentration (IC50) in assay [1] was 17.2 nM; in assay [2], 18.2 nM; in assay [3], 97.5 nM; in assay [4] it was over 1000 nM.
In the case of `CCc1ccc(Nc2cccc(-c3cnc4cc(-c5cnn(C)c5)ccn34)n2)cc1`, the IC50 in assay [1] turned out to be 9.03 nM; in assay [2] it was 3.62 nM; in assay [3] it was 294 nM; in assay [4] it was 927 nM.
`Cn1cc(-c2ccn3c(-c4cccc(Nc5cnccn5)n4)cnc3c2)cn1`: the IC50 in assay [1] amounted to 4.03 nM; in assay [2] it was 2.46 nM; in assay [3], 259 nM; in assay [4], 115 nM.
Consider `Cn1cc(-c2ccn3c(-c4cccc(Nc5ccc(OCCN6CCOCC6)cc5)n4)cnc3c2)cn1`, for which the IC50 was 1 nM in assay [1], 1.83 nM in assay [2], 7.1 nM in assay [3] and over 1000 nM in assay [4].
Consider `Cn1cc(-c2ccn3c(-c4cccc(Nc5ccc(OCCN6CCCC6)cc5)n4)cnc3c2)cn1`, for which the IC50 in assay [1] was 0.77 nM; in assay [2] it was 2.21 nM; in assay [3] it was 12.5 nM; in assay [4] it was over 1000 nM.
For `Cn1cc(-c2ccn3c(-c4cccc(Nc5cc(C(C)(C)C)nn5C)n4)cnc3c2)cn1`, in that order: 3.8 nM, 2.59 nM, 32.6 nM and 210 nM.
Turning to `Cc1ccc(Nc2cccc(-c3cnc4cc(-c5cnn(C)c5)ccn34)n2)cc1`, the IC50 turned out to be 5.67 nM in assay [2], 18.9 nM in assay [3] and 219 nM in assay [4].
As to `CC(C)(C)c1ccc(Nc2cccc(-c3cnc4cc(-c5ccc(S(C)(=O)=O)cc5)ccn34)n2)cc1`, the IC50 was 110 nM in assay [1], 203 nM in assay [2], over 1000 nM in assay [3] and over 1000 nM in assay [4].
`Cn1nc(C(C)(C)C)cc1Nc1cccc(-c2cnc3cc(-c4ccc(S(C)(=O)=O)cc4)ccn23)n1`: the IC50 in assay [1] worked out at 4.3 nM; in assay [2] it was 5.32 nM; in assay [3], 54.2 nM; in assay [4], 688 nM.
Take `Cn1cc(-c2ccn3c(-c4cccc(Nc5ccc6c(c5)OCO6)n4)cnc3c2)cn1`: the IC50 in assay [1] was 6.09 nM; in assay [2], 4.91 nM; in assay [3] it was 920 nM.
With `CC(C)c1ccc(Nc2cccc(-c3cnc4cc(-c5cnn(C)c5)ccn34)n2)cc1`, the IC50 in assay [1] is 13.5 nM; in assay [2], 8.91 nM; in assay [3] it was 142 nM; in assay [4], over 1000 nM.
In the case of `CCOC(=O)Cc1ccc(Nc2cccc(-c3cnc4cc(-c5cnn(C)c5)ccn34)n2)cc1`, the IC50 in assay [1] is 99 nM; in assay [2], 121 nM; in assay [3], over 1000 nM; in assay [4], over 1000 nM.
On to `Cn1cc(-c2ccn3c(-c4cccc(NCc5c(F)cccc5F)n4)cnc3c2)cn1`, for which the IC50 in assay [1] was 1.31 nM; in assay [2], 5.9 nM; in assay [3], 566 nM; in assay [4], 119 nM.
In the case of `CCc1nc(C(N)=O)c(Nc2ccc(N3CCC(N4CCN(C)CC4)CC3)c(OC)c2)nc1NC1CCOCC1` [GILTERITINIB], the IC50 in assay [4] was over 1000 nM.
`COc1cc2/c(=N/c3ccc(Br)cc3F)nc[nH]c2cc1OCC1CCN(C)CC1` [VANDETANIB]: in assay [3], the IC50 is over 20000 nM.
Regarding `Cn1cc(-c2ccn3c(-c4cccc(Nc5ccc(C#N)cc5)n4)cnc3c2)cn1`, the IC50 is 18.3 nM in assay [1], 48 nM in assay [2], 135 nM in assay [3] and over 1000 nM in assay [4].
As to `Cc1ccc(-n2nc(C(C)(C)C)cc2Nc2cccc(-c3cnc4cc(-c5ccc(S(C)(=O)=O)cc5)ccn34)n2)cc1`, the IC50 in assay [1] was 278 nM; in assay [2] it was 613 nM; in assay [3] it was over 1000 nM; in assay [4], over 1000 nM.
With `CCN(CC)CCOc1ccc(Nc2cccc(-c3cnc4cc(-c5cnn(C)c5)ccn34)n2)cc1`, the IC50 in assay [1] amounted to 0.51 nM; in assay [2], 0.87 nM; in assay [3], 7.42 nM; in assay [4], 924 nM.
Turning to `Cn1cc(-c2ccn3c(-c4cccc(Nc5ccc(N6CCOCC6)cc5)n4)cnc3c2)cn1`, the IC50 was 3.25 nM in assay [1], 1.41 nM in assay [2], 238 nM in assay [3] and over 1000 nM in assay [4].
For `Cn1cc(-c2ccn3c(-c4cccc(Nc5ccc(Cl)cc5)n4)cnc3c2)cn1`, the IC50 worked out at 28.8 nM in assay [1], 23.1 nM in assay [2], 337 nM in assay [3] and 736 nM in assay [4].
On to `COc1cc(Nc2cccc(-c3cnc4cc(-c5cnn(C)c5)ccn34)n2)cc(OC)c1OC`, for which the IC50 was 6.95 nM in assay [1], 27.5 nM in assay [2], 105 nM in assay [3] and 960 nM in assay [4].
In the case of `Cn1cc(-c2ccn3c(-c4cccc(Cl)n4)cnc3c2)cn1`, the IC50 in assay [1] was 28.7 nM; in assay [2], 228 nM; in assay [3], 458 nM; in assay [4], over 1000 nM.
As to `Cn1cc(-c2ccn3c(-c4cccc(Nc5ccc(C(C)(C)C)cc5)n4)cnc3c2)cn1`, the IC50 in assay [2] was 41.9 nM; in assay [3], over 1000 nM; in assay [4] it was over 1000 nM.
`COc1ccccc1Nc1cccc(-c2cnc3cc(-c4cnn(C)c4)ccn23)n1`: the IC50 amounted to 2.38 nM in assay [1], 1.65 nM in assay [2], 14.4 nM in assay [3] and 274 nM in assay [4].
In the case of `Cn1cc(-c2ccn3c(-c4cccc(Nc5ccccc5C(F)(F)F)n4)cnc3c2)cn1`, the IC50 in assay [1] amounted to 0.95 nM; in assay [2], 0.31 nM; in assay [3], 184 nM; in assay [4], 262 nM.
Consider `C=Cc1ccc(Nc2cccc(-c3cnc4cc(-c5cnn(C)c5)ccn34)n2)cc1`, for which the IC50 in assay [1] is 6.76 nM; in assay [2], 4.39 nM; in assay [3] it was 90.7 nM; in assay [4], over 1000 nM.
Consider `Cn1cc(-c2ccn3c(-c4cccc(Cl)c4)cnc3c2)cn1`, for which the IC50 in assay [1] was 29.5 nM; in assay [2], 591 nM; in assay [3] it was 304 nM; in assay [4], over 1000 nM.

As a reminder, the IC50 is the midpoint of a concentration-inhibition curve.
